Assay [1] is described as follows: OD615 S. cerevisiae growth inhibition, permissive medium, pilot counter-assay, permissive growth control for S. cerevisiae lifespan shortening project (AID 705;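 active = growth inhibition above 25% in both replicates, a cutoff set 3 SD above the mean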). As to conditions: OD615, 24 h, at 10 µM, stronger effect = higher value. Put shortly:
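assay system = Saccharomyces cerevisiae strain carrying genetically modified DeaD replicative-lifespan system | medium = SC raffinose/galactose permissive medium | dosing = 10 µM single dose, 0.25% DMSO | schedule = 24 h compound exposure at 30 °C after 4 h pre-growth | measured by = OD at 615 nm | read-out basis = growth inhibition from lowered OD615 after 24 h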

Assay [2] in a line: Restrictive medium S. cerevisiae growth inhibition, OD615, pilot screen of yeast lifespan reduction project, restrictive growth control (AID 706;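 active = growth inhibition above a set limit, 3 SD over mean compound inhibition, in both replicates, cut at about 43% in these data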;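 note: modified DeaD lifespan yeast strain shifted to restrictive glucose medium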). Particulars: OD615, 48 h, at 10 µM, stronger effect = higher value. Put shortly:
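Buffer or medium: CSMM-D glucose medium. Material: genetically modified Saccharomyces cerevisiae, DeaD replicative lifespan assay strain. Times: 48 h compound exposure at 30 °C. Measured by: optical density at 615 nm.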

Assay [3] is described as follows: viability gain of MRP-1-high H69AR cells under doxorubicin, pilot screen, MRP-1 activator project, CellTiter-Glo, duplicate (AID 807;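 active = viability increase at or above a cutoff of the median across tested compounds plus 3 SD, cut at about 8.5% in these data, passing the limit was not always enough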;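 note: compound pretreatment 18-22 h then 72 h combined with doxorubicin; 0% = doxorubicin alone and 100% = vehicle without doxorubicin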). As to conditions: H69AR viability with doxorubicin, CellTiter-Glo luminescence; at 10 µM; stronger effect = higher value. A general note: ATP-based viability assays read luminescence as a measure of living cells.
Assay [4] is described as follows: growth suppression of beta-catenin knockout HCT116, pilot screen, human colon tumor cells (AID 823;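 active = cell viability at or below a set limit in both duplicate runs, the limit being the all-compound median minus 4 SD, cut at about 23% in these data, passing the limit was not always enough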;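 note: 0% = wells killed by 20 µM Hyamine and 100% = untreated DMSO cell wells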). Particulars: CellTiter-Glo, 60 h, at 10 µM, stronger effect = lower value.
The nature of assay [5]: growth suppression of PTEN-deleted HCT116, pilot screen, cell-based, HCT116 clonal line, CellTiter-Glo (AID 824;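 active = viability at or below 27.92% in each of two runs, the all-compound median minus 4 SD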;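 note: 0% = 20 µM Hyamine control and 100% = vehicle cell control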). As to conditions: 60 h, at 10 µM, stronger effect = lower value.
Assay [6] can be described thus: inhibitors of the yeast RAM network, pilot screen, dse1pr::URA3 reporter, 5-FOA selection (AID 869).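 Note: 0% = DMSO wells with no growth and 100% = 10 µM 1-NA-PP1 with full growth; RAM network block rescues cells from 5-FOA so hits raise OD615 growth.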 Particulars: S. cerevisiae dse1pr::URA3 5-FOA growth, OD615, 2 d; at 10 µM; stronger effect = higher value; strain carries analog-sensitive mutant Cbk1 kinase.
Assay [7] is described as follows: RAM signaling pathway blockade in yeast – S. cerevisiae, Pdr1DBD-CYC8 efflux-inhibited sensitized strain, primary screen (AID 1298;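 active = RAM network inhibition above 8.4% in each of two replicates, 3 SD over the compound average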;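 note: 0% = DMSO untreated cells without growth and 100% = 10 µM 1-NA-PP1 full growth; higher means more yeast growth rescued from 5-FOA killing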). Particulars: S. cerevisiae cbk1-as DSE1-URA3 strain, 5-FOA growth OD615, 2 d; at 50 µM; stronger effect = higher value.

Molecules are shown by their SMILES. A number with no mark means an inactive call. Inconclusive results are not listed. The source made the active and inactive calls.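 Rule for the calls, unless noted: active = inhibition over a set limit, the all-compound mean plus 3 SD, in both replicate runs; inconclusive = over that limit in just one replicate run; inactive = at or under that limit in both runs.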

Consider `COc1ccc(Nc2nnc(Cc3ccccc3)c(=O)[nH]2)c(OC)c1`, for which the growth inhibition is -23.5% in assay [1] and -17.1% in assay [2]. Further, in assay [3], the viability increase is 0.58%. Moreover, the viability – broadly, a read-out of living cells in per cent, often relative to untreated cells – is 93.5% in assay [4] and 92.7% in assay [5]. Moreover, in assay [6], the inhibition – broadly, the percentage by which the read-out fell short of the control – was 1.52%. In assay [7], the RAM network inhibition was 3.16%.
On to `O=C(Cn1ncc2c(=O)oc3ccccc3c21)N1CCC(N2CCCCC2)CC1`, for which the growth inhibition in assay [1] was 9.66%; in assay [2], 1.36%. Moreover, the viability increase in assay [3] is -1.31%. Also, the results for the viability in assay [4] and in assay [5] were 99.5% and 99.8%, respectively. Further, the inhibition in assay [6] is 1.65%. Also, the RAM network inhibition in assay [7] was 4.58%.
Regarding `CCOC(=O)COc1cccc2c(=O)n(CC(=O)N3CCN(C(=O)OCC)CC3)ccc12`, the growth inhibition in assay [1] is -4.37%; in assay [2], -7.13%. The viability increase in assay [3] is -2.1%. The figures for the viability in assay [4] and in assay [5] were 104% and 96.1%, respectively. Further, the inhibition in assay [6] was 1.04%. Also, in assay [7], the RAM network inhibition is 4.18%.
On to `CCCCOC(=O)Nc1ccc(N2CCOCC2)cc1`, for which the growth inhibition is -0.54% in assay [1] and 2.39% in assay [2]. Moreover, in assay [3], the viability increase was -0.38%. The viability in assay [4] is 98.2%; in assay [5], 102%. Also, the inhibition in assay [6] was 1.28%. Moreover, the RAM network inhibition in assay [7] is 4.87%.
Consider `COc1ccc(OC)c(N(CC(=O)O)S(=O)(=O)c2ccc(OC)c(OC)c2)c1`, for which the growth inhibition in assay [1] is -2.7%; in assay [2], -11.1%. The viability increase in assay [3] was -0.41%. Besides, the viability is 98.9% in assay [4] and 94% in assay [5]. Moreover, the inhibition in assay [6] is 2.03%. For the same compound, the RAM network inhibition in assay [7] is 4.23%.
`COc1cc(C)c(C)cc1S(=O)(=O)N1CCN(Cc2ccccc2)CC1`: the growth inhibition in assay [1] is 9.11%; in assay [2], -12.5%. For the same compound, the viability increase in assay [3] was -3.89%. Moreover, the figures for the viability in assay [4] and in assay [5] were 96.3% and 93.5%, respectively. In assay [6], the inhibition was 0.025%. For the same compound, in assay [7], the RAM network inhibition was 5%.
In the case of `Cc1c(C(=O)NCC2CCCO2)oc2ccc(S(=O)(=O)N3CC(C)CC(C)C3)cc12` (stereo not given), the growth inhibition is -2.38% in assay [1] and 14.2% in assay [2]. In addition, the viability increase in assay [3] is -4.71%. Further, the values for the viability in assay [4] and in assay [5] were 44.5% and 38.1%, respectively. In assay [6], the inhibition is 3.72%. Also, the RAM network inhibition in assay [7] was 4.28%.
As to `CCc1noc2c1/C(=N\O)CC(c1ccccc1)C2` (stereo not given), the growth inhibition in assay [1] was 0.555%; in assay [2], 4.22%. The viability increase in assay [3] was 2.87%. Besides, the viability in assay [4] was 83.3%; in assay [5] it was 84.8%. In addition, in assay [6], the inhibition is 1.78%. Besides, in assay [7], the RAM network inhibition is -1.18%.
Turning to `COc1ccccc1NC(=O)CSc1nc(O)cc(=O)n1-c1ccccc1OC`, the growth inhibition is -0.915% in assay [1] and -0.015% in assay [2]. Further, in assay [3], the viability increase is 0.76%. In addition, the viability in assay [4] and in assay [5] was 100% throughout. Besides, in assay [6], the inhibition was 0.485%. In assay [7], the RAM network inhibition is 3.1%.
Take `COC(=O)C(C)NC(=O)C1CCCN1S(=O)(=O)c1cc(C)c(Cl)cc1C` (stereo not given): the results for the growth inhibition in assay [1] and in assay [2] were -5.19% and -6.72%, respectively. Besides, the viability increase in assay [3] was -1.54%. Besides, the viability in assay [4] was 93.8%; in assay [5] it was 94.9%. Moreover, the inhibition in assay [6] was 0.935%. For the same compound, the RAM network inhibition in assay [7] was 0.4%.
`CCn1c2ccccc2c2nnc(SCc3cc(=O)n4ccsc4n3)nc21`: the growth inhibition is -8.94% in assay [1] and 8.05% in assay [2]. In addition, in assay [3], the viability increase is -2.35%. Moreover, the viability in assay [4] was 93.5%; in assay [5], 86.3%. Moreover, the inhibition in assay [6] was 1.52%. The RAM network inhibition in assay [7] was 8.94%.
`O=C1CCCc2c1[nH]c1c(Br)cccc21`: the growth inhibition in assay [1] is 5.96%; in assay [2], -1.3%. Also, the viability increase in assay [3] was 0.96%. The viability in assay [4] was 108%; in assay [5], 105%. In assay [6], the inhibition was 0.425%. Further, the RAM network inhibition in assay [7] is 3.4%.
Consider `CSc1nnc(Cn2c(=O)sc3ccccc32)n1CCc1ccccc1`, for which the growth inhibition in assay [1] was 3.19%; in assay [2] it was 9.71%. Further, the viability increase in assay [3] was -1.75%. Besides, the viability in assay [4] was 92.2%; in assay [5], 83.3%. Further, the inhibition in assay [6] was 2.35%. Further, the RAM network inhibition in assay [7] is 6.93%.
As to `CCC(=O)Nc1cccc(-c2nnc(SCC(=O)c3ccccc3)n2C)c1`, the growth inhibition was 0.325% in assay [1] and 45.9% (active) in assay [2]. In assay [3], the viability increase is -1.76%. The figures for the viability in assay [4] and in assay [5] were 91.7% and 92.6%, respectively. Besides, in assay [6], the inhibition is 0%. Also, the RAM network inhibition in assay [7] is 4.95%.
Turning to `Cc1oc2cc(O)ccc2c(=O)c1N1C(=O)c2ccccc2C1=O`, the growth inhibition in assay [1] is -5.69%; in assay [2], 0.06%. The viability increase in assay [3] was 1.85%. In addition, the viability in assay [4] is 98.2%; in assay [5] it was 99.8%. For the same compound, in assay [6], the inhibition is 1.11%. Also, in assay [7], the RAM network inhibition was 1.15%.

The values above are taken from PubChem BioAssay.
